rRNA inh HTS: selective bacterial rRNA inhibition in E. coli; AID 720706; hit rate 1.6% among 350,000; E. coli WT GFP vs humanized-ribosome RFP mutants, fluorescence, 24 h; hits give low values; DMSO median 0, no signal -100; GFP signal change (wild-type ribosome), % (concentration not given with the values);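 active = significant combined selectivity score with lowered wild-type GFP, culture density cut under 30%, mutant RFP and density less affected; inactive = any of these conditions unmet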
miR-122 sensor: blocks miR-122 activity in Huh7 sensor cells; Huh7 miR-122 Renilla luciferase sensor, 48 h; neutral wells = 0, positive control = 100; activation (reporter increase), % at 12.5 µM; hit rate 0.3% among 340,000;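 active = mean replicate activation score at least 90 and every replicate individually at or above 90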;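 also: higher luciferase means less miR-122 activity so hits act as miR-122 inhibitors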
CFTR F508del cor: correctors of CFTR F508del function in bronchial epithelial cells; CFBE cells, YFP halide quenching; stimulated with forskolin plus potentiator P3; % fluorescence drop versus neutral controls; activity (quench increase), % at 7.58 µM; hit rate 0.36% among 350,000; AID 720511;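 active = mean added fluorescence quench of at least 8% versus neutral control, with both replicates also reaching 8%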;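 also: cells transiently co-express mutant CFTR-F508del with the halide-sensitive YFP; corrector assay measuring rescue of mutant channel to the surface after 24 h compound exposure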
Env fusion inh: blocks HIV Env-driven cell-cell fusion; hit rate 1.1% among 360,000; inhibition, % at 12.3 µM; HeLa-JRFL Env/CEM21 cell fusion, luciferase;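 active = mean replicate inhibition score of at least 50 and every replicate individually at or above 50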;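 also: 0% = plate neutral controls and 100% = maraviroc near 300 nM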
Cneo AK release: causes C. neoformans cell lysis; adenylate kinase release luminescence, 4 h; normalised: neutral wells 0, clomiphene wells 100; hit rate 0.2% among 360,000; lysis activity, % at 15 µM;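 active = mean lysis activity across replicates of at least 80%, whatever share of replicates individually reach that level; inactive = mean lysis activity below 80%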
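Assay system: log-phase C. neoformans yeast / Quantity: yeast cell density of 5 × 10^6 cells/mL / Medium: fresh YPD growth medium / Compound: single dose / Timing: static 4 h at 37 °C with compound, 1 h detection / Measured by: adenylate kinase release luminescence / Read-out: lysis from increased AK signal / Benchmarks: Clomiphene as positive lysis control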
GSIS activator: primary screen for activators of insulin secretion dependent on glucose, INS-1E cells, GLuc reporter luminescence. hit rate 0.61% among 370,000. activation, % at 16.6 µM. INS-1E GLuc reporter insulin secretion, 2-3 h;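 active = lowest replicate activation of at least 40%, so every replicate reaches that level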;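 also: 0% = median of neutral control wells and 100% = median of IBMX positive control wells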
* marks the source's active call; other numbers are inactive results; . = not tested or not shown; ! = not active in a repeat; [ ] = another dose, or the depositor's remark. Hits are enriched below; roughly 3.1% of the tested compounds scored in any of these assays.

SMILES	rRNA inh HTS	miR-122 sensor	CFTR F508del cor	Env fusion inh	Cneo AK release	GSIS activator
Cc1ccccc1N(C(=O)CCCC(=O)Nc1ccccn1)C(C(=O)NC1CCCC1)c1ccc(O)cc1 (stereo not given)	1	132*	0	4	2	-27
CCOc1ccccc1N1CCN(C(=S)NCc2ccccc2)CC1	-22*	-4	-1	49	-1	-10
O=S(=O)(Cc1ccccc1)N1CC2(C1)[C@@H](c1ccccc1)[C@H](CO)N2CC1CC1	-3	.	.	.	.	13
CC(=O)c1ccc(N2CCN(C(=O)c3cc4c(-c5ccccc5F)nn(C)c4s3)CC2)cc1	-1	-5	2	66*	2	-53
C[C@H](CO)N1C[C@H](C)[C@H](CN(C)C(=O)[C@H](C)c2ccccc2)OCc2ccccc2-c2c(n(C)c3ccccc23)C1=O	-3	.	-1	.	.	-16
C[C@@H]1CN([C@H](C)CO)C(=O)c2cc(NC(=O)Cc3ccccc3)ccc2O[C@H]1CN(C)S(C)(=O)=O	0	-10[16.7 µM]	0	-1[16.7 µM]	-3	2
COc1cccc(S(=O)(=O)N(C)C[C@H]2Oc3cc(C4=CCCC4)ccc3S(=O)(=O)N([C@H](C)CO)C[C@H]2C)c1	3	10[16.7 µM]	-1	95*[16.7 µM]	-3	-1
CCOc1cc(/C=C2\CN(CC)C/C(=C\c3ccc(O)c(OCC)c3)C2=O)ccc1O	-10	-36	-5	67*	0	-40
CCc1nc2ccc(C(=O)N3CCN(C(=O)c4ccco4)CC3)cn2c1N(C)Cc1ccc(OC)cc1	4	-6	-1	72*	-1	27
CCOC(=O)[C@@H]1[C@H]2COc3ccc(Br)cc3[C@@H]2N2C(=O)N(c3ccccc3)C(=O)[C@@]12C	-16	.	1	87*	-1	-5
O=C(C[C@@H]1CC[C@H]2[C@@H](COC[C@@H](O)CN2Cc2ccccc2)O1)N[C@@H]1CCN(Cc2ccccc2)C1	-2	-6[16.7 µM]	2	.	50	2
CCCCCCCCCCCCCCCC[n+]1ccccc1	-63	-49	2	-14	4	497*
COc1ccc(NC(=O)CSc2ncnc3c2sc2ccccc23)c(OC)c1	.	.	.	9	.	58*
COc1ccc(-c2nnc(Nc3nc4c(OC)cccc4s3)o2)cc1	.	17	.	72*	0	.
O=C(C[C@@H]1C=C[C@H](NC(=O)C2CCOCC2)[C@H](CO)O1)NCC1CCCCC1	-3	.	3	-2[16.7 µM]	0	12
CC(=O)CCc1oc2ccccc2c1-c1ccccc1	-34*	11	0	15	0	23
COc1ccc(S(=O)(=O)Nc2ccc3c(c2)C(=O)N([C@H](C)CO)C[C@H](C)[C@@H](CN(C)C(=O)CCC(F)(F)F)OCCCC[C@@H](C)O3)cc1	0	3[16.7 µM]	-2	-41[16.7 µM]	0	-1
Cc1oc(-c2ccccc2)nc1C(=O)OCC(=O)NCc1ccccc1	3	.	-1	14	-2	5
NNc1nc2c(F)cccc2s1	-5	.	0	.	.	18
COc1ccc(OC)c(-c2cc(C3CCN(c4cc(Cl)nc(N)n4)CC3)[nH]n2)c1	.	-46	.	63*	0	.
CCC(=O)N[C@H]1CC[C@@H](CCn2cc(-c3cccc(OC)c3)nn2)O[C@@H]1CO	4	.	-2	-2[16.7 µM]	-4	5
COc1ccc(CNC(=O)C[C@@H]2CC[C@H]3[C@H](COc4ccc(NC(C)=O)cc4C(=O)N3C)O2)cc1	-2	25[16.7 µM]	0	4[16.7 µM]	-1	12
Fc1cnc(Cl)nc1N1CCN(c2ccccc2)CC1	-23*	.	1	-14	.	-3
COc1ccc(NC(=O)CN2C(=O)NC3(CCCCCCC3)C2=O)cc1	-6	-2	4	-4	3	11

Source: PubChem
